Laboratory results as given in ChEMBL document CHEMBL1255243, “Resistance of Porphyromonas gingivalis ATCC 33277 to direct killing by antimicrobial peptides is protease independent” (2008).
The source made the active and inactive calls. The calls are words filed in the database; no cut-off is given here.

Experiments:
Porphyromonas gingivalis [1] = test: Antibacterial activity against protease deficient Porphyromonas gingivalis KDP136; format: functional
Streptococcus mutans [2] = test: Antibacterial activity against Streptococcus mutans ATCC 27351 assessed as growth inhibition at 100 ug/ml following preincubation of compound with supernatant of Porphyromonas gingivalis ATCC 33277; format: functional, organism-based
In short: (§1)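 Peptide at 100 μg/ml incubated with filter-sterilized stationary-phase culture supernatant (20% final) for set times; 10 µl added to 190 µl S. mutans overnight culture diluted 1:10 in BHI and sonicated 1 min; grown at 37°C, 5% CO2; OD650 read; % inhibition relative to no-peptide (0%) and medium-preincubated peptide (100%); three experiments in triplicate, mean ± SD.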

Streptococcus mutans [3] = test: Antibacterial activity against Streptococcus mutans ATCC 27351 assessed as growth inhibition at 100 ug/ml following preincubation of compound with supernatant of Aggregatibacter actinomycetemcommitans ATCC 29523; format: functional, organism-based; in short: as §1
Escherichia coli [4] = test: Antibacterial activity against Escherichia coli ATCC 25922 assessed as growth inhibition at 100 ug/ml following preincubation of compound with supernatant of Aggregatibacter actinomycetemcommitans ATCC 29523; format: functional, organism-based
In short: (§2)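 Peptide preincubated with filter-sterilized stationary-phase culture supernatant (20% final) for set times, then 10 µl added to 190 µl E. coli overnight culture (diluted 1:5,000 in BHI, sonicated 1 min); peptide 100 μg/ml final on cells; aerobic growth; OD650 read; % inhibition relative to no-peptide (0%) and medium-preincubated peptide (100%); three independent experiments in triplicate, mean ± SD.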

Escherichia coli [5] = test: Antibacterial activity against Escherichia coli ATCC 25922 assessed as growth inhibition at 100 ug/ml following preincubation of compound with supernatant of Porphyromonas gingivalis ATCC 33277; format: functional, organism-based; in short: as §2
Streptococcus mutans [6] = test: Antibacterial activity against Streptococcus mutans ATCC 27351 assessed as growth inhibition at 5 ug/ml following preincubation of compound with supernatant of Porphyromonas gingivalis ATCC 33277; format: functional, organism-based
In short: (§3)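 Stationary-phase P. gingivalis or A. actinomycetemcomitans cultures were spun 10 min at 10,000 × g and the supernatant filter-sterilised (0.2 μm). Peptide was preincubated with 20% (final) filtrate for varying times. It was then added to S. mutans (overnight culture diluted 1:10 in BHI, bath-sonicated 1 min), grown at 37°C in 5% CO2, and read at OD650. % inhibition: no-peptide = 0%, fresh-medium-preincubated peptide = 100%. Mean ± SD, three independent experiments.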

Porphyromonas gingivalis [7] = test: Binding affinity to membranes of Porphyromonas gingivalis KDP136 using Alexa Fluor-labeled compound at 0.8 mg/ml by fluorimetric assay
Streptococcus mutans [8] = test: Antibacterial activity against Streptococcus mutans ATCC 27351 assessed as growth inhibition at 5 ug/ml following preincubation of compound with supernatant of Aggregatibacter actinomycetemcommitans ATCC 29523; format: functional, organism-based; in short: as §3
Streptococcus mutans [9] = test: Antibacterial activity against Streptococcus mutans assessed as growth inhibition at 5 ug/ml following preincubation of compound with supernatant of Aggregatibacter actinomycetemcommitans ATCC 29523
Streptococcus mutans [10] = test: Antibacterial activity against Streptococcus mutans assessed as growth inhibition at 5 ug/ml following preincubation of compound with supernatant of Porphyromonas gingivalis ATCC 33277
Porphyromonas gingivalis [11] = test: Antibacterial activity against Porphyromonas gingivalis ATCC 33277; format: functional, organism-based
In short: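 Increasing amounts of peptide were added to a growing anaerobic P. gingivalis culture. Percent growth inhibition was calculated relative to untreated cells (0%). Means ± SD of three independent experiments.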

Streptococcus mutans [12] = test: Antibacterial activity against Streptococcus mutans assessed as growth inhibition at 40 ug/ml following preincubation of compound with supernatant of Porphyromonas gingivalis ATCC 33277
Streptococcus mutans [13] = test: Antibacterial activity against Streptococcus mutans ATCC 27351 assessed as growth inhibition at 40 ug/ml following preincubation of compound with supernatant of Aggregatibacter actinomycetemcommitans ATCC 29523; format: functional, organism-based; in short: as §3
Streptococcus mutans [14] = test: Antibacterial activity against Streptococcus mutans ATCC 27351 assessed as growth inhibition at 40 ug/ml following preincubation of compound with supernatant of Porphyromonas gingivalis ATCC 33277; format: functional, organism-based; in short: as §3
Streptococcus mutans [15] = test: Antibacterial activity against Streptococcus mutans assessed as growth inhibition at 40 ug/ml following preincubation of compound with supernatant of Aggregatibacter actinomycetemcommitans ATCC 29523

CC[C@H](C)[C@H](NC(=O)[C@H](CCCCN)NC(=O)[C@H](CCC(=O)O)NC(=O)[C@H](CCCCN)NC(=O)[C@H](CO)NC(=O)[C@H](CCCCN)NC(=O)[C@H](CCCNC(=N)N)NC(=O)[C@H](Cc1ccccc1)NC(=O)[C@H](Cc1ccccc1)NC(=O)[C@H](CC(=O)O)NC(=O)CNC(=O)[C@H](CC(C)C)NC(=O)[C@@H](N)CC(C)C)C(=O)NCC(=O)N[C@@H](CCCCN)C(=O)N[C@@H](CCC(=O)O)C(=O)N[C@@H](Cc1ccccc1)C(=O)N[C@@H](CCCCN)C(=O)N[C@@H](CCCNC(=N)N)C(=O)N[C@H](C(=O)N[C@H](C(=O)N[C@@H](CCC(N)=O)C(=O)N[C@@H](CCCNC(=N)N)C(=O)N[C@H](C(=O)N[C@@H](CCCCN)C(=O)N[C@@H](CC(=O)O)C(=O)N[C@@H](Cc1ccccc1)C(=O)N[C@@H](CC(C)C)C(=O)N[C@@H](CCCNC(=N)N)C(=O)N[C@@H](CC(N)=O)C(=O)N[C@@H](CC(C)C)C(=O)N[C@H](C(=O)N1CCC[C@H]1C(=O)N[C@@H](CCCNC(=N)N)C(=O)N[C@H](C(=O)N[C@@H](CCC(=O)O)C(=O)N[C@@H](CO)C(=O)O)[C@@H](C)O)C(C)C)[C@@H](C)CC)C(C)C)[C@@H](C)CC [CATHELICIDIN]
MIC (Porphyromonas gingivalis [1]): > 200 µg/mL
Activity (Streptococcus mutans [2]): inactive
Activity (Streptococcus mutans [3]): Active
Activity (Escherichia coli [4]): Active
Activity (Escherichia coli [5]): inactive

H-ALWKTLLKKVLKAAA-NH2
Activity (Streptococcus mutans [6]): inactive
Activity (Porphyromonas gingivalis [7]): inactive
Activity (Streptococcus mutans [8]): Active
Activity (Streptococcus mutans [9]): Active
Activity (Streptococcus mutans [10]): inactive
Activity (Porphyromonas gingivalis [11]): inactive

H-KRLFKKLLFSLRKY-NH2
Activity (Streptococcus mutans [12]): inactive
Activity (Streptococcus mutans [13]): Active
Activity (Streptococcus mutans [14]): inactive
Activity (Streptococcus mutans [15]): Active
